Reference: ChEMBL document CHEMBL1944580, “Synthesis of novel sulfonamide-1,2,4-triazoles, 1,3,4-thiadiazoles and 1,3,4-oxadiazoles, as potential antibacterial and antifungal agents. Biological evaluation and conformational analysis studies” (2012)
Values after ≈ are worked out from the molar mass of the structure shown.

tested on: Micrococcus flavus; experiment: Antibacterial activity against Micrococcus flavus ATCC 10240 treated for 24 hrs followed by sub-cultivated for 72 hrs by micro dilution method; format: functional; conditions: not given
How it was run: (§1)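 2 µl from each well was serially subcultured into 100 µl fresh broth per well and incubated a further 72 h. MBC is the lowest concentration with no visible growth, taken as 99.5% killing of the original inoculum. Streptomycin and ampicillin were the positive controls.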

| SMILES | MBC |
| --- | --- |
| CNc1nnc(Cc2cc(OC)c(OC)cc2S(=O)(=O)N(C)C)s1 | 540 µM (≈ 201 µg/mL) |

tested on: Salmonella typhimurium; experiment: Antibacterial activity against Salmonella Typhimurium ATCC 13311 treated for 24 hrs followed by sub-cultivated for 72 hrs by micro dilution method; format: functional, Salmonella enterica subsp. enterica serovar Typhimurium; conditions: Salmonella enterica; how it was run: as §1

| SMILES | MBC |
| --- | --- |
| CNc1nnc(Cc2cc(OC)c(OC)cc2S(=O)(=O)N(C)C)s1 | 270 µM (≈ 101 µg/mL) |

tested on: Fulvia fulva; experiment: Antifungal activity against Fulvia fulva treated for 72 hrs followed by sub-cultivated for 5 days by serial dilution method; format: functional; conditions: not given
How it was run: (§2)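 MFC obtained after the 72 h, 28 °C malt-broth microdilution (spore inoculum about 1.0 × 10^5 per well, compounds from 1 mg/ml DMSO). 2 µl was serially subcultured into 100 µl broth per well and incubated a further 5 days at 28 °C. MFC is the lowest concentration with no visible growth, taken as 99.5% killing of the original inoculum.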

| SMILES | MFC |
| --- | --- |
| CNc1nnc(Cc2cc(OC)c(OC)cc2S(=O)(=O)N(C)C)s1 | 70 µM (≈ 26.1 µg/mL) |

tested on: Listeria monocytogenes; experiment: Antibacterial activity against Listeria monocytogenes NCTC 7973 treated for 24 hrs followed by sub-cultivated for 72 hrs by micro dilution method; format: functional; conditions: not given; how it was run: as §1

| SMILES | MBC |
| --- | --- |
| CNc1nnc(Cc2cc(OC)c(OC)cc2S(=O)(=O)N(C)C)s1 | 540 µM (≈ 201 µg/mL) |

tested on: Salmonella typhimurium; experiment: Antibacterial activity against Salmonella Typhimurium ATCC 13311 after 24 hrs by micro dilution method; format: functional, Salmonella enterica subsp. enterica serovar Typhimurium; conditions: Salmonella enterica, ATCC 13311, 24 h
How it was run: (§3)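 Microdilution MIC in 96-well plates. Bacterial suspensions adjusted in sterile saline to 1.0 × 10^5 CFU/ml, giving 1.0 × 10^4 cfu per well in LB broth. Compounds tested at up to 1 mg/ml. Plates incubated 24 h. MIC taken as the lowest concentration with no visible growth under a binocular microscope. OD at 655 nm was also read against a blank and the positive control. Streptomycin and ampicillin were the positive controls.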

| SMILES | MIC |
| --- | --- |
| CNc1nnc(Cc2cc(OC)c(OC)cc2S(=O)(=O)N(C)C)s1 | 270 µM (≈ 101 µg/mL) |

tested on: Bacillus cereus; experiment: Antibacterial activity against Bacillus cereus clinical isolate treated for 24 hrs followed by sub-cultivated for 72 hrs by micro dilution method; format: functional; conditions: not given; how it was run: as §1

| SMILES | MBC |
| --- | --- |
| CNc1nnc(Cc2cc(OC)c(OC)cc2S(=O)(=O)N(C)C)s1 | 270 µM (≈ 101 µg/mL) |

tested on: Fulvia fulva; experiment: Antifungal activity against Fulvia fulva after 72 hrs by serial dilution method; format: functional; conditions: not given
How it was run: (§4)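 Modified microdilution MIC. Spores were washed from malt agar cultures with sterile 0.85% saline containing 0.1% Tween 80 and adjusted to about 1.0 × 10^5 per 100 µl well in malt broth. Compounds were dissolved in DMSO (1 mg/ml). Plates incubated 72 h at 28 °C. MIC is the lowest concentration with no visible growth under a binocular microscope. Bifonazole and ketoconazole were the references.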

| SMILES | MIC |
| --- | --- |
| CNc1nnc(Cc2cc(OC)c(OC)cc2S(=O)(=O)N(C)C)s1 | 70 µM (≈ 26.1 µg/mL) |

tested on: Pseudomonas aeruginosa; experiment: Antibacterial activity against Pseudomonas aeruginosa ATCC 27853 treated for 24 hrs followed by sub-cultivated for 72 hrs by micro dilution method; format: functional; conditions: not given; how it was run: as §1

| SMILES | MBC |
| --- | --- |
| CNc1nnc(Cc2cc(OC)c(OC)cc2S(=O)(=O)N(C)C)s1 | 270 µM (≈ 101 µg/mL) |

tested on: Pseudomonas aeruginosa; experiment: Antibacterial activity against Pseudomonas aeruginosa ATCC 27853 after 24 hrs by micro dilution method; format: functional; conditions: ATCC 27853, 24 h; how it was run: as §3

| SMILES | MIC |
| --- | --- |
| CNc1nnc(Cc2cc(OC)c(OC)cc2S(=O)(=O)N(C)C)s1 | 270 µM (≈ 101 µg/mL) |

tested on: Escherichia coli; experiment: Antibacterial activity against Escherichia coli ATCC 35210 after 24 hrs by micro dilution method; format: functional; conditions: ATCC 35210, 24 h; how it was run: as §3

| SMILES | MIC |
| --- | --- |
| CNc1nnc(Cc2cc(OC)c(OC)cc2S(=O)(=O)N(C)C)s1 | 270 µM (≈ 101 µg/mL) |

tested on: Aspergillus versicolor; experiment: Antifungal activity against Aspergillus versicolor ATCC 11730 treated for 72 hrs followed by sub-cultivated for 5 days by serial dilution method; format: functional; conditions: not given; how it was run: as §2

| SMILES | MFC |
| --- | --- |
| CNc1nnc(Cc2cc(OC)c(OC)cc2S(=O)(=O)N(C)C)s1 | 540 µM (≈ 201 µg/mL) |

tested on: Trichoderma viride; experiment: Antifungal activity against Trichoderma viride IAM 5061 treated for 72 hrs followed by sub-cultivated for 5 days by serial dilution method; format: functional; conditions: not given; how it was run: as §2

| SMILES | MFC |
| --- | --- |
| CNc1nnc(Cc2cc(OC)c(OC)cc2S(=O)(=O)N(C)C)s1 | 130 µM (≈ 48.4 µg/mL) |

tested on: Aspergillus niger; experiment: Antifungal activity against Aspergillus niger ATCC 6275 treated for 72 hrs followed by sub-cultivated for 5 days by serial dilution method; format: functional; conditions: not given; how it was run: as §2

| SMILES | MFC |
| --- | --- |
| CNc1nnc(Cc2cc(OC)c(OC)cc2S(=O)(=O)N(C)C)s1 | 140 µM (≈ 52.1 µg/mL) |

tested on: Aspergillus niger; experiment: Antifungal activity against Aspergillus niger ATCC 6275 after 72 hrs by serial dilution method; format: functional; conditions: ATCC 6275, 72 h; how it was run: as §4

| SMILES | MIC |
| --- | --- |
| CNc1nnc(Cc2cc(OC)c(OC)cc2S(=O)(=O)N(C)C)s1 | 70 µM (≈ 26.1 µg/mL) |

tested on: Enterobacter cloacae; experiment: Antibacterial activity against Enterobacter cloacae human isolate after 24 hrs by micro dilution method; format: functional; conditions: not given; how it was run: as §3

| SMILES | MIC |
| --- | --- |
| CNc1nnc(Cc2cc(OC)c(OC)cc2S(=O)(=O)N(C)C)s1 | 270 µM (≈ 101 µg/mL) |

tested on: Staphylococcus aureus; experiment: Antibacterial activity against Staphylococcus aureus ATCC 6538 treated for 24 hrs followed by sub-cultivated for 72 hrs by micro dilution method; format: functional; conditions: not given; how it was run: as §1

| SMILES | MBC |
| --- | --- |
| CNc1nnc(Cc2cc(OC)c(OC)cc2S(=O)(=O)N(C)C)s1 | 540 µM (≈ 201 µg/mL) |

tested on: Aspergillus flavus; experiment: Antifungal activity against Aspergillus flavus ATCC 9643 treated for 72 hrs followed by sub-cultivated for 5 days by serial dilution method; format: functional; conditions: not given; how it was run: as §2

| SMILES | MFC |
| --- | --- |
| CNc1nnc(Cc2cc(OC)c(OC)cc2S(=O)(=O)N(C)C)s1 | 270 µM (≈ 101 µg/mL) |

tested on: Penicillium ochrochloron; experiment: Antifungal activity against Penicillium ochrochloron ATCC 9112 after 72 hrs by serial dilution method; format: functional; conditions: ATCC 9112, 72 h; how it was run: as §4

| SMILES | MIC |
| --- | --- |
| CNc1nnc(Cc2cc(OC)c(OC)cc2S(=O)(=O)N(C)C)s1 | 140 µM (≈ 52.1 µg/mL) |

tested on: Aspergillus fumigatus; experiment: Antifungal activity against Aspergillus fumigatus human isolate treated for 72 hrs followed by sub-cultivated for 5 days by serial dilution method; format: functional; conditions: not given; how it was run: as §2

| SMILES | MFC |
| --- | --- |
| CNc1nnc(Cc2cc(OC)c(OC)cc2S(=O)(=O)N(C)C)s1 | 270 µM (≈ 101 µg/mL) |

tested on: Aspergillus versicolor; experiment: Antifungal activity against Aspergillus versicolor ATCC 11730 after 72 hrs by serial dilution method; format: functional; conditions: ATCC 11730, 72 h; how it was run: as §4

| SMILES | MIC |
| --- | --- |
| CNc1nnc(Cc2cc(OC)c(OC)cc2S(=O)(=O)N(C)C)s1 | 270 µM (≈ 101 µg/mL) |

tested on: Micrococcus flavus; experiment: Antibacterial activity against Micrococcus flavus ATCC 10240 after 24 hrs by micro dilution method; format: functional; conditions: ATCC 10240, 24 h; how it was run: as §3

| SMILES | MIC |
| --- | --- |
| CNc1nnc(Cc2cc(OC)c(OC)cc2S(=O)(=O)N(C)C)s1 | 270 µM (≈ 101 µg/mL) |

tested on: Penicillium ochrochloron; experiment: Antifungal activity against Penicillium ochrochloron ATCC 9112 treated for 72 hrs followed by sub-cultivated for 5 days by serial dilution method; format: functional; conditions: not given; how it was run: as §2

| SMILES | MFC |
| --- | --- |
| CNc1nnc(Cc2cc(OC)c(OC)cc2S(=O)(=O)N(C)C)s1 | 270 µM (≈ 101 µg/mL) |

tested on: Escherichia coli; experiment: Antibacterial activity against Escherichia coli ATCC 35210 treated for 24 hrs followed by sub-cultivated for 72 hrs by micro dilution method; format: functional; conditions: not given; how it was run: as §1

| SMILES | MBC |
| --- | --- |
| CNc1nnc(Cc2cc(OC)c(OC)cc2S(=O)(=O)N(C)C)s1 | 270 µM (≈ 101 µg/mL) |

tested on: Bacillus cereus; experiment: Antibacterial activity against Bacillus cereus clinical isolate after 24 hrs by micro dilution method; format: functional; conditions: not given; how it was run: as §3

| SMILES | MIC |
| --- | --- |
| CNc1nnc(Cc2cc(OC)c(OC)cc2S(=O)(=O)N(C)C)s1 | 270 µM (≈ 101 µg/mL) |

tested on: Talaromyces funiculosus; experiment: Antifungal activity against Penicillium funiculosum ATCC 36839 after 72 hrs by serial dilution method; format: functional; conditions: ATCC 36839, 72 h; how it was run: as §4

| SMILES | MIC |
| --- | --- |
| CNc1nnc(Cc2cc(OC)c(OC)cc2S(=O)(=O)N(C)C)s1 | 140 µM (≈ 52.1 µg/mL) |

tested on: Trichoderma viride; experiment: Antifungal activity against Trichoderma viride IAM 5061 after 72 hrs by serial dilution method; format: functional; conditions: IAM 5061, 72 h; how it was run: as §4

| SMILES | MIC |
| --- | --- |
| CNc1nnc(Cc2cc(OC)c(OC)cc2S(=O)(=O)N(C)C)s1 | 70 µM (≈ 26.1 µg/mL) |

tested on: Talaromyces funiculosus; experiment: Antifungal activity against Penicillium funiculosum ATCC 36839 treated for 72 hrs followed by sub-cultivated for 5 days by serial dilution method; format: functional; conditions: not given; how it was run: as §2

| SMILES | MFC |
| --- | --- |
| CNc1nnc(Cc2cc(OC)c(OC)cc2S(=O)(=O)N(C)C)s1 | 270 µM (≈ 101 µg/mL) |

tested on: Enterobacter cloacae; experiment: Antibacterial activity against Enterobacter cloacae human isolate treated for 24 hrs followed by sub-cultivated for 72 hrs by micro dilution method; format: functional; conditions: not given; how it was run: as §1

| SMILES | MBC |
| --- | --- |
| CNc1nnc(Cc2cc(OC)c(OC)cc2S(=O)(=O)N(C)C)s1 | 270 µM (≈ 101 µg/mL) |

tested on: Listeria monocytogenes; experiment: Antibacterial activity against Listeria monocytogenes NCTC 7973 after 24 hrs by micro dilution method; format: functional; conditions: NCTC 7973, 24 h; how it was run: as §3

| SMILES | MIC |
| --- | --- |
| CNc1nnc(Cc2cc(OC)c(OC)cc2S(=O)(=O)N(C)C)s1 | 270 µM (≈ 101 µg/mL) |

tested on: Aspergillus fumigatus; experiment: Antifungal activity against Aspergillus fumigatus human isolate after 72 hrs by serial dilution method; format: functional; conditions: not given; how it was run: as §4

| SMILES | MIC |
| --- | --- |
| CNc1nnc(Cc2cc(OC)c(OC)cc2S(=O)(=O)N(C)C)s1 | 140 µM (≈ 52.1 µg/mL) |

tested on: Aspergillus flavus; experiment: Antifungal activity against Aspergillus flavus ATCC 9643 after 72 hrs by serial dilution method; format: functional; conditions: ATCC 9643, 72 h; how it was run: as §4

| SMILES | MIC |
| --- | --- |
| CNc1nnc(Cc2cc(OC)c(OC)cc2S(=O)(=O)N(C)C)s1 | 140 µM (≈ 52.1 µg/mL) |

tested on: Staphylococcus aureus; experiment: Antibacterial activity against Staphylococcus aureus ATCC 6538 after 24 hrs by micro dilution method; format: functional; conditions: ATCC 6538, 24 h; how it was run: as §3

| SMILES | MIC |
| --- | --- |
| CNc1nnc(Cc2cc(OC)c(OC)cc2S(=O)(=O)N(C)C)s1 | 270 µM (≈ 101 µg/mL) |
